From ChEMBL document CHEMBL3046951, “Volatile constituents from the leaves of Callicarpa japonica Thunb. and their antibacterial activities” (2004)

Tests used:
Bacillus cereus [1] = test: Antimicrobial activity against Bacillus cereus ATCC 11778 assessed as growth inhibition rate at 3.64 mg/l after 72 hr by spectrophotometry; assay type: functional; conditions: ATCC 11778, 72 h, read-out: GI
In short: (§1)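 Pure volatile compounds (purity >95%; one at 90%) were tested against B. cereus ATCC 11778. The strain was grown at 30 °C in nutrient broth for 24 h, then subcultured for 18 h. Optical density was read in a Bioscreen C every 24 h for 72 h, with 10% Tween 80 as the control.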

Staphylococcus aureus [2] = test: Antimicrobial activity against Staphylococcus aureus ATCC 25923 assessed as growth inhibition rate at 3.64 mg/l after 72 hr by spectrophotometry; assay type: functional; conditions: ATCC 25923, 72 h, read-out: GI
Salmonella typhimurium [3] = test: Antimicrobial activity against Salmonella enterica subsp. enterica serovar Typhimurium ATCC 14028 assessed as growth inhibition rate at 3.64 mg/l after 72 hr by spectrophotometry; assay type: functional; conditions: ATCC 14028, 72 h, read-out: GI
In short: (§2)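 Salmonella Typhimurium ATCC 14028 grown in nutrient broth at 30 °C, precultured 24 h, then subcultured 1:100 for 18 h before testing. Single volatile compounds (>95% pure) were added. OD was read every 24 h over 72 h in a Bioscreen C, with 10% Tween 80 as the comparison control.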

Listeria monocytogenes [4] = test: Antimicrobial activity against Listeria monocytogenes ATCC 19111 assessed as growth inhibition rate at 3.64 mg/l after 72 hr by spectrophotometry; assay type: functional; conditions: ATCC 19111, 72 h, read-out: GI
In short: (§3)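 L. monocytogenes was grown at 30 °C in tryptic soy broth, subcultured for 18 h, and exposed to pure volatile compounds (>95% purity). Growth was followed by Bioscreen C optical density every 24 h for 72 h against a 10% Tween 80 control.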

Escherichia coli [5] = test: Antimicrobial activity against Escherichia coli O157:H7 ATCC 43894 assessed as growth inhibition rate at 3.64 mg/l after 72 hr by spectrophotometry; assay type: functional; conditions: O157:H7 ATCC 43894, 72 h, read-out: GI
Vibrio parahaemolyticus [6] = test: Antimicrobial activity against Vibrio parahaemolyticus ATCC 33844 assessed as growth inhibition rate at 3.64 mg/l after 72 hr by spectrophotometry; assay type: functional; conditions: ATCC 33844, 72 h, read-out: GI
Staphylococcus aureus [7] = test: microbe, parasite or virus in culture; conditions: ATCC 25923, 72 h, read-out: GI
Escherichia coli [8] = test: microbe, parasite or virus in culture; conditions: O157:H7 ATCC 43894, 72 h, read-out: GI
Salmonella typhimurium [9] = test: microbe, parasite or virus in culture; conditions: Salmonella enterica, ATCC 14028, 72 h, read-out: GI
Listeria monocytogenes [10] = test: microbe, parasite or virus in culture; conditions: ATCC 19111, 72 h, read-out: GI
Bacillus cereus [11] = test: microbe, parasite or virus in culture; conditions: ATCC 11778, 72 h, read-out: GI
Vibrio parahaemolyticus [12] = test: microbe, parasite or virus in culture; conditions: ATCC 33844, 72 h, read-out: GI
Staphylococcus aureus [13] = test: Antimicrobial activity against Staphylococcus aureus ATCC 25923 assessed as growth inhibition rate at 1.44 mg/l after 72 hr by spectrophotometry; assay type: functional; conditions: ATCC 25923, 72 h, read-out: GI
Escherichia coli [14] = test: Antimicrobial activity against Escherichia coli O157:H7 ATCC 43894 assessed as growth inhibition rate at 1.44 mg/l after 72 hr by spectrophotometry; assay type: functional; conditions: O157:H7 ATCC 43894, 72 h, read-out: GI
Listeria monocytogenes [15] = test: Antimicrobial activity against Listeria monocytogenes ATCC 19111 assessed as growth inhibition rate at 1.44 mg/l after 72 hr by spectrophotometry; assay type: functional; conditions: ATCC 19111, 72 h, read-out: GI; in short: as §3
Bacillus cereus [16] = test: Antimicrobial activity against Bacillus cereus ATCC 11778 assessed as growth inhibition rate at 1.44 mg/l after 72 hr by spectrophotometry; assay type: functional; conditions: ATCC 11778, 72 h, read-out: GI; in short: as §1
Vibrio parahaemolyticus [17] = test: Antimicrobial activity against Vibrio parahaemolyticus ATCC 33844 assessed as growth inhibition rate at 1.44 mg/l after 72 hr by spectrophotometry; assay type: functional; conditions: ATCC 33844, 72 h, read-out: GI
Salmonella typhimurium [18] = test: Antimicrobial activity against Salmonella enterica subsp. enterica serovar Typhimurium ATCC 14028 assessed as growth inhibition rate at 1.44 mg/l after 72 hr by spectrophotometry; assay type: functional; conditions: ATCC 14028, 72 h, read-out: GI; in short: as §2

CCc1ccco1
inhibition of growth at 3.64 µg/mL (Bacillus cereus [1]): 0%
inhibition of growth at 3.64 µg/mL (Staphylococcus aureus [2]): 4.3%
inhibition of growth at 3.64 µg/mL (Salmonella typhimurium [3]): 1.6%
inhibition of growth at 3.64 µg/mL (Listeria monocytogenes [4]): 0%
inhibition of growth at 3.64 µg/mL (Escherichia coli [5]): 0%
inhibition of growth at 3.64 µg/mL (Vibrio parahaemolyticus [6]): 2.3%

CCO [ALCOHOL]
inhibition of growth at 104.72 µg/mL (Staphylococcus aureus [7]): 3.2%
inhibition of growth at 104.72 µg/mL (Escherichia coli [8]): 2%
inhibition of growth at 104.72 µg/mL (Salmonella typhimurium [9]): 3.4%
inhibition of growth at 104.72 µg/mL (Listeria monocytogenes [10]): 0%
inhibition of growth at 104.72 µg/mL (Bacillus cereus [11]): 0%
inhibition of growth at 104.72 µg/mL (Vibrio parahaemolyticus [12]): 3.9%

CCOC(C)=O [ETHYL ACETATE]
inhibition of growth at 1.44 µg/mL (Staphylococcus aureus [13]): 6.6%
inhibition of growth at 1.44 µg/mL (Escherichia coli [14]): 0%
inhibition of growth at 1.44 µg/mL (Listeria monocytogenes [15]): 0%
inhibition of growth at 1.44 µg/mL (Bacillus cereus [16]): 0%
inhibition of growth at 1.44 µg/mL (Vibrio parahaemolyticus [17]): 4.5%
inhibition of growth at 1.44 µg/mL (Salmonella typhimurium [18]): 9.3%
